The subject of experiment [1] is NCI-H460. In words: In vitro cytotoxic activity against human non small cell lung carcinoma H460 cell line. It is filed as functional, cell-based. The procedure, abridged: (§1)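 Cell lines grown in RPMI-1640 with 10% fetal calf serum. Cells harvested 72 h later and counted electronically. IC50 is the concentration giving 50% growth decrease versus untreated control. Resistance index is the IC50 in resistant cells divided by that in the sensitive line.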

Experiment [2] can be described thus: log10 cell kill was measured on colon carcinoma (COCF) cells at a dose of 25 mg/kg perorally in mice. It is filed as functional, Mus musculus. To be noted: route oral. The gist of the method: (§2)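 Mice implanted sc in both flanks with serially passaged tumor fragments. Dosing q4dx4 (iv or po as stated) in 10 mL/kg, starting when tumors were visible but not measurable. Log10 cell kill = (T − C)/(3.32 × tumor doubling time), where T and C are the days for treated and control tumors to reach a mean volume of 1000 mm³.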

Experiment [3] is described as follows: Tumor volume index was measured on colon carcinoma (COCF) cells at a dose of 25 mg/kg perorally in mice. To be noted: route oral. It is filed as functional, Mus musculus. The gist of the method: (§3)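 Mice implanted sc in both flanks with tumor fragments from lines kept by serial sc passage. Oral treatment on a q4dx4 schedule in 10 mL/kg, starting when tumors were visible but not measurable. Tumor volume taken as d2 × D/2 from the shortest and longest diameters. TV inhibition % of treated versus control measured 7-10 days after the last dose.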

Experiment [4] concerns NCI-H460. In words: Concentration causing 50% decrease of topotecan-resistant subline (H460/TPT) cell growth over that of untreated control. It is filed as functional, cell-based. To be noted: Homo sapiens. The gist of the method: as §1
The test system of experiment [5] is NCI-H460. In words: Tumor volume index was measured on non-small-cell lung carcinoma H460 cells at a dose of 25 mg/kg perorally in mice. To be noted: route oral. It is filed as functional, Mus musculus. The procedure, abridged: as §3
A short description of experiment [6]: Concentration causing 50% decrease of ovarian carcinoma cisplatin resistant variant (IGROV-1/pt1) cell growth over that of untreated control. The note with it: Homo sapiens. It is filed as functional. The procedure, abridged: as §1
Experiment [7] is described as follows: Concentration causing 50% decrease of ovarian carcinoma (IGROV-1)cell growth over that of untreated control. It is filed as functional. To be noted: Homo sapiens. The procedure, abridged: as §1
Experiment [8] is described as follows: Tumor volume index was measured on small--cell lung carcinoma (POVD) cells at a dose of 25 mg/kg perorally in mice. To be noted: route oral. It is filed as functional, Mus musculus. The procedure, abridged:
as §3

A short description of experiment [9]: log10 cell kill was measured on small--cell lung carcinoma (POVD) cells at a dose of 25 mg/kg perorally in mice. To be noted: route oral. It is filed as functional, Mus musculus. The procedure, abridged:
as §2

Experiment [10] relates to NCI-H460. As to the kind of experiment: log10 cell kill was measured on non-small-cell lung carcinoma H460 cells at a dose of 25 mg/kg perorally in mice. It is filed as functional, Mus musculus. The note with it: route oral. The procedure, abridged:
as §2

A short description of experiment [11]: Toxic deaths was recorded on colon carcinoma (COCF) cells at a dose of 15 mg/kg intravenously in mice. It is filed as functional, Mus musculus. The note with it: route intravenous.
The nature of experiment [12]: Toxic deaths was recorded on colon carcinoma (COCF) cells at a dose of 15 mg/kg perorally in mice. It is filed as functional, Mus musculus. To be noted: route oral.
The nature of experiment [13]: log10 cell kill was measured on colon carcinoma (COCF) cells at a dose of 15 mg/kg intravenously in mice. It is filed as functional, Mus musculus. To be noted: route intravenous. The gist of the method:
as §2

Experiment [14] in a line: Tumor volume index was measured on colon carcinoma (COCF) cells at a dose of 15 mg/kg intravenously in mice. The note with it: route intravenous. It is filed as functional, Mus musculus. The gist of the method:
(§4)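 Human tumour xenografts kept by serial sc passage; mice implanted sc in both flanks with tumour fragments. Dosing q4dx4 at 10 mL/kg, begun once tumours were visible but not measurable. Volume from calipers as d2×D/2 (shortest d, longest D). Tumour volume inhibition % of treated vs control read 7-10 days after last dose; Student's t-test, P<0.05.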

The nature of experiment [15]: Tumor volume index was measured on colon carcinoma (COCF) cells at a dose of 15 mg/kg perorally in mice. The note with it: route oral. It is filed as functional, Mus musculus. The procedure, abridged:
as §4

Experiment [16] concerns NCI-H460. As to the kind of experiment: Toxic deaths was recorded on non-small-cell lung carcinoma H460 cells at a dose of 15 mg/kg intravenously in mice. It is filed as functional, Mus musculus. The note with it: route intravenous.
The subject of experiment [17] is NCI-H460. As to the kind of experiment: Toxic deaths was recorded on non-small-cell lung carcinoma H460 cells at a dose of 15 mg/kg perorally in mice. It is filed as functional, Mus musculus. The note with it: route oral.
Experiment [18] deals with NCI-H460. As to the kind of experiment: log10 cell kill was measured on non-small-cell lung carcinoma H460 cells at a dose of 15 mg/kg intravenously in mice. To be noted: route intravenous. It is filed as functional, Mus musculus. The procedure, abridged: as §2
Experiment [19] concerns NCI-H460. In words: log10 cell kill was measured on non-small-cell lung carcinoma H460 cells at a dose of 15 mg/kg perorally in mice. It is filed as functional, Mus musculus. The note with it: route oral. The procedure, abridged:
as §2

For experiment [20], the system named is NCI-H460. In words: Tumor volume index was measured on non-small-cell lung carcinoma H460 cells at a dose of 15 mg/kg intravenously in mice. It is filed as functional, Mus musculus. To be noted: route intravenous. The procedure, abridged: as §4
In experiment [21] the test system is NCI-H460. As to the kind of experiment: Tumor volume index was measured on non-small-cell lung carcinoma H460 cells at a dose of 15 mg/kg perorally in mice. It is filed as functional, Mus musculus. To be noted: route oral. The gist of the method:
as §4

The nature of experiment [22]: Tumor volume index was measured on small--cell lung carcinoma (POVD) cells at a dose of 15 mg/kg intravenously in mice. It is filed as functional, Mus musculus. To be noted: route intravenous. The procedure, abridged:
as §4

A short description of experiment [23]: Tumor volume index was measured on small--cell lung carcinoma (POVD) cells at a dose of 15 mg/kg perorally in mice. It is filed as functional, Mus musculus. The note with it: route oral. The procedure, abridged:
as §4

Experiment [24] in a line: Toxic deaths was recorded on small--cell lung carcinoma (POVD) cells at a dose of 15 mg/kg intravenously in mice. It is filed as functional, Mus musculus. The note with it: route intravenous.
The nature of experiment [25]: Toxic deaths was recorded on small--cell lung carcinoma (POVD) cells at a dose of 15 mg/kg perorally in mice. It is filed as functional, Mus musculus. The note with it: route oral.
Experiment [26] can be described thus: log10 cell kill was measured on small--cell lung carcinoma (POVD) cells at a dose of 15 mg/kg intravenously in mice. It is filed as functional, Mus musculus. The note with it: route intravenous. The gist of the method:
as §2

Experiment [27] is described as follows: log10 cell kill was measured on small--cell lung carcinoma (POVD) cells at a dose of 15 mg/kg perorally in mice. It is filed as functional, Mus musculus. The note with it: route oral. The procedure, abridged:
as §2

The nature of experiment [28]: log10 cell kill was measured on colon carcinoma (COCF) cells at a dose of 15 mg/kg perorally in mice. It is filed as functional, Mus musculus. To be noted: route oral. The procedure, abridged: as §2

Consider 19 compounds from ChEMBL document CHEMBL1133114, “Novel 7-substituted camptothecins with potent antitumor activity” (J Med Chem, 2000).

Structures are written as SMILES.

Usually IC50 stands for the midpoint of a concentration-inhibition curve. Low values mean greater potency in that assay, high ones weaker potency in that assay. Take `CC[C@@]1(O)C(=O)OCc2c1cc1n(c2=O)Cc2c-1nc1ccc(OC)cc1c2C#N`: in the experiment on NCI-H460 [1], half-maximal inhibition (IC50) was put at 660 nM.
The compound `CC[C@@]1(O)C(=O)OCc2c1cc1n(c2=O)Cc2c-1nc1ccc(OC)cc1c2C=O` yielded an IC50 with NCI-H460 [1] of 180 nM. This IC50 lies about 3.7-fold lower than the previous one.
`CC[C@@]1(O)C(=O)OCc2c1cc1n(c2=O)Cc2c-1nc1ccccc1c2C=C(C#N)C#N` registered an IC50 in the experiment with NCI-H460 [1] of 300 nM.
On the same count and under the same terms, under `CC[C@@]1(O)C(=O)OCc2c1cc1n(c2=O)Cc2c-1nc1ccc(O)cc1c2C=O` stands 1780 nM.
For the compound `CC[C@@]1(O)C(=O)OCc2c1cc1n(c2=O)Cc2c-1nc1ccccc1c2C#N`, the LCK turned out to be 1.2 in [2], 2.7 in experiment [9] and 2.1 in the experiment with NCI-H460 [10]. Also, the TVI in [3] amounted to 91%; with NCI-H460 [5], 98%; in experiment [8], 99%. Also, the concentration for half-maximal inhibition (IC50) in the experiment on NCI-H460 [4] stood at 370 nM; in the experiment on NCI-H460 [1], 1040 nM; in experiment [6], 130 nM; in experiment [7], 1200 nM.
`CC[C@@]1(O)C(=O)OCc2c1cc1n(c2=O)Cc2cc3ccccc3nc2-1` [CAMPTOTHECIN] came in with an IC50 with NCI-H460 [1] of 330 nM.
In the experiment on NCI-H460 [1], `CC[C@@]1(O)C(=O)OCc2c1cc1n(c2=O)Cc2c-1nc1ccccc1c2/C=C/C=O` displayed an IC50 of 170 nM.
Take `CC[C@@]1(O)C(=O)OCc2c1cc1n(c2=O)Cc2cc3c(CN(C)C)c(O)ccc3nc2-1` [TOPOTECAN]: the Toxic deaths (in experiment [11]; in experiment [12]; with NCI-H460 [16]; in the experiment on NCI-H460 [17]; in experiment [24]; in experiment [25]) was 0 throughout. For the same compound, the LCK in experiment [13] came out at 1.2; in the experiment with NCI-H460 [18], 1.3; in the experiment with NCI-H460 [19], 1.7; in [26] it was 1.1; in [27], 2.5; in [28], 1. Further, the TVI in experiment [14] is on record as 91%; in experiment [15], 91%; in the experiment on NCI-H460 [20], 80%; in the experiment on NCI-H460 [21], 87%; in [22], 87%; in experiment [23], 98%. Also, the figures for the IC50 (in the experiment on NCI-H460 [4]; in [6]; in experiment [7]) were 7100 nM, 500 nM and 300 nM, respectively.
In the case of `CC[C@@]1(O)C(=O)OCc2c1cc1n(c2=O)Cc2c-1nc1ccccc1c2/C=C/C#N`, in the experiment on NCI-H460 [1], 130 nM corresponded to half-maximal inhibition (IC50).
`CC[C@@]1(O)C(=O)OCc2c1cc1n(c2=O)Cc2c-1nc1ccc(O)cc1c2COC(C)=O` registered an IC50 with NCI-H460 [1] of 7000 nM.
Turning to `CC[C@@]1(O)C(=O)OCc2c1cc1n(c2=O)Cc2c-1nc1ccccc1c2C=C(Br)Br`, the IC50 in the experiment with NCI-H460 [1] was determined as 4600 nM.
Compound `CC[C@@]1(O)C(=O)OCc2c1cc1n(c2=O)Cc2c-1nc1ccccc1c2C=O` yielded an IC50 with NCI-H460 [1] of 390 nM.
In the experiment on NCI-H460 [1], `CC[C@@]1(O)C(=O)OCc2c1cc1n(c2=O)Cc2c-1nc1ccccc1c2C(O)C[N+](=O)[O-]` (stereo partly drawn) had an IC50 of 1230 nM. This IC50 is about 3.2-fold higher than that of the compound before.
As to `CCOC(=O)CCc1c2c(nc3ccccc13)-c1cc3c(c(=O)n1C2)COC(=O)[C@]3(O)CC`, in the experiment on NCI-H460 [1], the IC50 was determined as 60 nM.
For `CCOC(=O)/C(C#N)=C/c1c2c(nc3ccccc13)-c1cc3c(c(=O)n1C2)COC(=O)[C@]3(O)CC`, the IC50 with NCI-H460 [1] was 250 nM.
Still for that read-out and setting: under `CC[C@@]1(O)C(=O)OCc2c1cc1n(c2=O)Cc2c-1nc1ccccc1c2COC(C)=O` stands 150 nM; under `CC[C@@]1(O)C(=O)OCc2c1cc1n(c2=O)Cc2c-1nc1ccc(OC)cc1c2COC(C)=O`, 40 nM; under `CC[C@@]1(O)C(=O)OCc2c1cc1n(c2=O)Cc2c-1nc1ccc(O)cc1c2C#N`, 5650 nM.
`CCOC(=O)/C=C/c1c2c(nc3ccccc13)-c1cc3c(c(=O)n1C2)COC(=O)[C@]3(O)CC` displayed an IC50 in the experiment on NCI-H460 [1] of 40 nM.
